Measurements: ChEMBL document CHEMBL2321659, “Design, synthesis, and biological evaluation of indenoisoquinoline rexinoids with chemopreventive potential” (J Med Chem, 2013)

Molecular target: T1, Retinoic acid receptor RXR-alpha (Homo sapiens) (UniProt P19793)
T1 sequence (whole entry): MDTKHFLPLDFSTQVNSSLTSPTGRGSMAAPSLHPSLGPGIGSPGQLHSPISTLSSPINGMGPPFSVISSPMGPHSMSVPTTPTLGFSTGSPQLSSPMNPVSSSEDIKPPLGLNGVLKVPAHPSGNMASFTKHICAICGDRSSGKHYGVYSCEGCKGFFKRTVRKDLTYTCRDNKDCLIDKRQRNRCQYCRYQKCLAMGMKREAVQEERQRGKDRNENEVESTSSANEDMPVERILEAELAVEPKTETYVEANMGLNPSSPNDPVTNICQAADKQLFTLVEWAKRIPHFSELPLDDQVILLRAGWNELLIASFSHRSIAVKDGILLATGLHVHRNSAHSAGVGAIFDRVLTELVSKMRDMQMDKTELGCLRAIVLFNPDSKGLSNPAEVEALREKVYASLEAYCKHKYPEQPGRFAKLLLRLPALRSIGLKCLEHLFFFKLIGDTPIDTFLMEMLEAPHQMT
Assay: Activation of human RXRalpha activity expressed in COS1 cells assessed as induction ratio at 50 uM after 12 hrs by RXRE-luciferase reporter gene assay relative to untreated control
Assay type: cell-based
Settings: COS-1
Summary of the method: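 COS-1 cells transiently co-transfected per well with 100 ng RXRE-firefly luciferase reporter, 50 ng human RXRα expression vector and 3 ng Renilla luciferase vector using Lipofectamine 2000 for 24 h, then exposed to compound for a further 12 h. Dual-luciferase read-out. Induction ratio taken at 50 µM test concentration.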

SMILES	Ratio
NCCCn1c2c(c3ccc(NC(=O)C(=O)O)cc3c1=O)C(=O)c1ccccc1-2	< 1
NCCCn1c2c(c3ccc(NC(=O)CC(=O)O)cc3c1=O)C(=O)c1ccccc1-2	< 1
Cc1ccc2c3c(n(C)c(=O)c2c1)-c1ccccc1C3=O	< 1
CC(=O)Nc1ccc2c3c(n(CCCO)c(=O)c2c1)-c1ccccc1C3=O	< 1
Nc1ccc2c3c(n(CCCO)c(=O)c2c1)-c1ccccc1C3O (stereo not given)	< 1
COC(=O)C(=O)Nc1ccc2c3c(n(CCCN)c(=O)c2c1)-c1ccccc1C3=O	< 1
CC(C)(C)OC(=O)NCCCn1c2c(c3ccc(N)cc3c1=O)C(=O)c1ccccc1-2	< 1
O=C1c2ccccc2-c2c1c1ccc(Br)cc1c(=O)n2CCCO	< 1
N#Cc1ccc2c3c(n(CCCn4ccnc4)c(=O)c2c1)-c1ccccc1C3=O	< 1
COC(=O)/C=C/c1ccc2c3c(n(C)c(=O)c2c1)-c1ccccc1C3=O	< 1
Cn1c2c(c3ccc(CCCC(=O)O)cc3c1=O)C(=O)c1ccccc1-2	< 1
COC(=O)C(=O)Nc1ccc2c3c(n(C)c(=O)c2c1)-c1ccccc1C3=O	< 1
Cn1c2c(c3ccc(Br)cc3c1=O)C(=O)c1ccccc1-2	< 1
Cn1c2c(c3ccc(C(N)=O)cc3c1=O)C(=O)c1ccccc1-2	< 1
N#Cc1ccc2c3c(n(CCCN4CCOCC4)c(=O)c2c1)-c1ccccc1C3=O	< 1
NCCCn1c2c(c3ccc(N)cc3c1=O)C(O)c1ccccc1-2 (stereo not given)	< 1
COC(CCn1c2c(c3ccc([N+](=O)[O-])cc3c1=O)C(=O)c1ccccc1-2)OC	< 1
Cn1c2c(c3ccc(C#N)cc3c1=O)C(=O)c1ccccc1-2	< 1
NCCCn1c2c(c3ccc(NC(=O)CCCC(=O)O)cc3c1=O)C(=O)c1ccccc1-2	< 1
NC(=O)CCn1c2c(c3ccccc3c1=O)C(=O)c1ccccc1-2	< 1
CCOC(=O)CNc1ccc2c3c(n(C)c(=O)c2c1)-c1ccccc1C3=O	< 1
O=C(O)CCn1c2c(c3ccccc3c1=O)C(=O)c1ccccc1-2	< 1
COCCCn1c2c(c3ccc([N+](=O)[O-])cc3c1=O)C(=O)c1ccccc1-2	< 1
CN(C)c1ccc2c3c(n(CCCNC(=O)OC(C)(C)C)c(=O)c2c1)-c1ccccc1C3=O	< 1
COC(=O)CCn1c2c(c3ccc(Br)cc3c1=O)C(=O)c1ccccc1-2	< 1

SMILES	Ratio
COC(=O)c1ccc2c3c(n(C)c(=O)c2c1)-c1ccccc1C3=O	< 1
O=C1c2ccccc2-c2c1c1ccc([N+](=O)[O-])cc1c(=O)n2CCCO	< 1
O=C1c2ccccc2-c2c1c1ccc([N+](=O)[O-])cc1c(=O)n2CCCCO	< 1
Cn1c2c(c3ccc(C=O)cc3c1=O)C(=O)c1ccccc1-2	< 1
Cn1c2c(c3ccccc3c1=O)C(=O)c1ccccc1-2	< 1
Cn1c2c(c3ccc(CC(=O)O)cc3c1=O)C(=O)c1ccccc1-2	< 1
Cn1c2c(c3ccc(C(=O)O)cc3c1=O)C(=O)c1ccccc1-2	< 1
NC(=O)CCn1c2c(c3ccc([N+](=O)[O-])cc3c1=O)C(=O)c1ccccc1-2	< 1
COCCCn1c2c(c3ccccc3c1=O)C(=O)c1ccccc1-2	< 1
O=C1c2ccccc2-c2c1c1ccc([N+](=O)[O-])cc1c(=O)n2CCCBr	< 1
CC(=O)NCCCn1c2c(c3ccc([N+](=O)[O-])cc3c1=O)C(=O)c1ccccc1-2	< 1
Nc1ccc2c3c(n(CCCO)c(=O)c2c1)-c1ccccc1C3=O	< 1
Cn1c2c(c3ccc(/C=C/C(=O)O)cc3c1=O)C(=O)c1ccccc1-2	< 1
NCCCn1c2c(c3ccc(NC(=O)CCC(=O)O)cc3c1=O)C(=O)c1ccccc1-2	< 1
Cn1c2c(c3ccc(NC(=O)C(=O)O)cc3c1=O)C(=O)c1ccccc1-2	< 1
O=C1c2ccccc2-c2c1c1ccccc1c(=O)n2CCCO	< 1
COC(=O)CCCCC(=O)Nc1ccc2c3c(n(CCCN)c(=O)c2c1)-c1ccccc1C3=O	< 1
COC(=O)CC(=O)Nc1ccc2c3c(n(C)c(=O)c2c1)-c1ccccc1C3=O	< 1
COC(=O)CCC(=O)Nc1ccc2c3c(n(CCCN)c(=O)c2c1)-c1ccccc1C3=O	< 1
COC(=O)Cc1ccc2c3c(n(C)c(=O)c2c1)-c1ccccc1C3=O	< 1
CN(C)CCCn1c2c(c3ccc(C#N)cc3c1=O)C(=O)c1cc3c(cc1-2)OCO3	< 1
COC(=O)C#Cc1ccc2c3c(n(C)c(=O)c2c1)-c1ccccc1C3=O	< 1
CCOC(CCn1c2c(c3ccc([N+](=O)[O-])cc3c1=O)C(=O)c1ccccc1-2)OCC	< 1
Cn1c2c(c3ccc(Cl)cc3c1=O)C(=O)c1ccccc1-2	< 1
Cn1c2c(c3ccc(I)cc3c1=O)C(=O)c1ccccc1-2	< 1

SMILES	Ratio
COC(=O)CCCCC(=O)Nc1ccc2c3c(n(C)c(=O)c2c1)-c1ccccc1C3=O	< 1
CNc1ccc2c3c(n(CCCNC(=O)OC(C)(C)C)c(=O)c2c1)-c1ccccc1C3O (stereo not given)	< 1
CC(=O)Nc1ccc2c3c(n(CCCCl)c(=O)c2c1)-c1ccccc1C3=O	< 1
NCCCn1c2c(c3ccc(NC(=O)CCCCC(=O)O)cc3c1=O)C(=O)c1ccccc1-2	< 1
COC(=O)CCCc1ccc2c3c(n(C)c(=O)c2c1)-c1ccccc1C3=O	< 1
COC(=O)CCC(=O)Nc1ccc2c3c(n(C)c(=O)c2c1)-c1ccccc1C3=O	< 1
COC(=O)c1ccc2c3c(n(CCCN4CCOCC4)c(=O)c2c1)-c1ccccc1C3=O	< 1
[N-]=[N+]=NCCCn1c2c(c3ccc([N+](=O)[O-])cc3c1=O)C(=O)c1ccccc1-2	< 1
CCCCn1c2c(c3ccccc3c1=O)C(=O)c1ccccc1-2	< 1
CC(=O)Nc1ccc2c3c(n(CCCN=[N+]=[N-])c(=O)c2c1)-c1ccccc1C3=O	< 1
O=CCCn1c2c(c3ccc([N+](=O)[O-])cc3c1=O)C(=O)c1ccccc1-2	< 1
O=C1c2ccccc2-c2c1c1ccc(Br)cc1c(=O)n2CCCn1ccnc1	< 1
Cn1c2c(c3ccc(NC(=O)CC(=O)O)cc3c1=O)C(=O)c1ccccc1-2	< 1
COC(=O)CCCC(=O)Nc1ccc2c3c(n(C)c(=O)c2c1)-c1ccccc1C3=O	< 1
Nc1ccc2c3c(n(CCCCl)c(=O)c2c1)-c1ccccc1C3=O	< 1
CNCCCn1c2c(c3ccc(N)cc3c1=O)C(O)c1ccccc1-2 (stereo not given)	< 1
Cn1c2c(c3ccc(/C=C/C#N)cc3c1=O)C(=O)c1ccccc1-2	< 1
Cn1c2c(c3ccc(NCC(=O)O)cc3c1=O)C(=O)c1ccccc1-2	< 1
COC(=O)c1ccc2c3c(n(CCCn4ccnc4)c(=O)c2c1)-c1ccccc1C3=O	< 1
O=C(O)CCn1c2c(c3ccc([N+](=O)[O-])cc3c1=O)C(=O)c1ccccc1-2	< 1
CC(C)(C)OC(=O)NCCCn1c2c(c3ccc([N+](=O)[O-])cc3c1=O)C(=O)c1ccccc1-2	< 1
COC(=O)CCCC(=O)Nc1ccc2c3c(n(CCCN)c(=O)c2c1)-c1ccccc1C3=O	< 1
[N-]=[N+]=NCCn1c2c(c3ccc([N+](=O)[O-])cc3c1=O)C(=O)c1ccccc1-2	< 1
COc1ccc2c(c1)C(=O)c1c-2n(CCCN)c(=O)c2cc(N(C)C)ccc12	< 1
CNc1ccc2c3c(n(CCCNC(=O)OC(C)(C)C)c(=O)c2c1)-c1ccccc1C3=O	< 1
